This note sets out measurements from ChEMBL document CHEMBL5370658, “Development of First-in-Class Dual Sirt2/HDAC6 Inhibitors as Molecular Tools for Dual Inhibition of Tubulin Deacetylation” (J Med Chem, 2023).

Active and inactive are the calls of the source. The calls are words filed in the database; no cut-off is given here.

In experiment [1] the target is T1, NAD-dependent protein deacetylase sirtuin-3, mitochondrial (Homo sapiens, UniProt Q9NTG7).
T1 sequence (Q9NTG7 whole entry): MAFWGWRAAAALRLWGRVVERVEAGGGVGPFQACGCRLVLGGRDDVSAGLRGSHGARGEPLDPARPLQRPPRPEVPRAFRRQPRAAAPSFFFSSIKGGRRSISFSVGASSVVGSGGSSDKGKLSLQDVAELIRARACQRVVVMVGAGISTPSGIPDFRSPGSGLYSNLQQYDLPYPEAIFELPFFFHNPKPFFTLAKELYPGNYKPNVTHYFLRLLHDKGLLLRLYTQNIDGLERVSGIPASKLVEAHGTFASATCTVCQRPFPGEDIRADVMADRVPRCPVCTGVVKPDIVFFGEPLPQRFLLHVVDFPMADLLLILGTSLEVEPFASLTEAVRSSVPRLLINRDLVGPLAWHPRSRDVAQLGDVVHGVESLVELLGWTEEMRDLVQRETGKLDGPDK
The experiment in a line: Inhibition of recombinant human Sirt3 (118 to 395 residues) expressed in Escherichia coli BL21 Star (DE3) using ZMAL as substrate incubated for 4 hrs in presence of NAD+ by trypsin based fluorescence analysis. The procedure, abridged: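 Human Sirt1 (134–747) or Sirt3 (118–395) expressed in E. coli, purified by Strep-Tactin and size exclusion. Assay with ZMAL (10.5 µM final) in Tris buffer pH 8.0, 5% DMSO, at 37 °C. Started with NAD+ (500 µM final). Conversion set to 15–30%.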

Experiment [2] relates to PC-3M-luc. Conditions: Homo sapiens, dose 20.0 µM, time 5.0 hrs.
The nature of experiment [3]: Cytotoxicity against human W1 Ovarian cancer cells assessed as inhibition of cell growth at 50 uM incubated for 72 hrs by MTT assay relative to control. The experiment is classed as functional. On the technique in general: Tetrazolium dyes change colour on reduction, which living cells bring about.
Experiment [4] in a line: Cytotoxicity against human PC-3M-luc cells assessed as inhibition of cell growth at 50 uM incubated for 72 hrs by MTS assay relative to control. Type of experiment: functional.
Experiment [5] relates to HGC-27. In words: Cytotoxicity against human HGC-27 cells assessed as inhibition of cell growth at 50 uM incubated for 72 hrs by MTS assay relative to control. The experiment is classed as functional.
The test system of experiment [6] is MCF7. In words: Cytotoxicity against human MCF7 cells assessed as inhibition of cell growth at 50 uM incubated for 72 hrs by MTT assay relative to control. The experiment is classed as functional.
The target of experiment [7] is T2, NAD-dependent protein deacetylase sirtuin-2 (Homo sapiens) (UniProt Q8IXJ6).
T2 sequence (whole entry): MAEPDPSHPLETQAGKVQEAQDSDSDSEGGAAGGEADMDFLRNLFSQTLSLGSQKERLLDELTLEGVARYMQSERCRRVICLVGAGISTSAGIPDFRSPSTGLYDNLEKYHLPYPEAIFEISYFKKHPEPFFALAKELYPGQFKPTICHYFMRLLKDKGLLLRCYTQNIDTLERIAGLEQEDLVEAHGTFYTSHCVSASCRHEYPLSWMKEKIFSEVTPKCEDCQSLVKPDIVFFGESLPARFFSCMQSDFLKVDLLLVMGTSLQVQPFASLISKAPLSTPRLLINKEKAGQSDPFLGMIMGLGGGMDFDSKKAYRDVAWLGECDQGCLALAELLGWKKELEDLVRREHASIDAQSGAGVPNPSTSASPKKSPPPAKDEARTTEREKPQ
The experiment in a line: Inhibition of recombinant human Sirt2 (56 to 356 residues) expressed in Escherichia coli BL21 Star (DE3) mediated demyristoylation activity using ZMML as substrate at 10 uM incubated for 4 hrs in presence of NAD+ by trypsin based fluorescence analysis relative to control.

As a reminder, the IC50 is the concentration that inhibits the measured activity by half. As for `COCCn1cc(COc2cccc(Cc3cnc(NC(=O)CSc4nc(C)cc(C)n4)s3)c2)nn1`, the 50% inhibitory concentration (IC50) in experiment [1] was > 100 µM.

The term inhibition denotes the change of the read-out against control, counted positive when it falls. Turning to `Cc1cc(C)nc(SCC(=O)Nc2ncc(Cc3cccc(OCc4cn(CCOCCOCCOCCOCCC(=O)Nc5ccc(C(=O)NCc6ccc(C(=O)NO)cc6)cc5)nn4)c3)s2)n1`, the inhibition entry in experiment [2] is “Active”. For the same molecule, the inhibition at 50 µM in experiment [3], in experiment [4], in experiment [5] and in experiment [6] was < 20% throughout.

Regarding `O=C(CCCCCCC(=O)Nc1ccccc1)NO`, the inhibition in experiment [7] stood at 18%.

For the molecule `Cc1cc(C)nc(SCC(=O)Nc2ncc(Cc3cccc(OCc4cn(CCOCCOCCOCCOCCC(=O)Nc5ccc(C(=O)NCCCCCCC(=O)NO)cc5)nn4)c3)s2)n1`, the inhibition result in experiment [2] was “Active”. Also, the inhibition at 50 µM in experiment [3], in experiment [4] and in experiment [6] was < 20% in each case.

Turning to `Cc1cc(C)nc(SCC(=O)Nc2ncc(Cc3cccc(OCc4cn(Cc5ccccc5)nn4)c3)s2)n1`, the inhibition at 50 µM in experiment [4] was < 20%.

With `Cc1cc(C)nc(SCC(=O)Nc2ncc(Cc3cccc(OCc4cn(CCOCCOCCOCCOCCOCCOCCOCCOCCOCCOCCC(=O)Nc5ccc(C(=O)NCc6ccc(C(=O)NO)cc6)cc5)nn4)c3)s2)n1`, the inhibition entry in experiment [2] was “Active”. The inhibition at 50 µM in experiment [3], in experiment [4], in experiment [5] and in experiment [6] was < 20% throughout.
